Results filed as inconclusive are left out.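 The calls were made as follows, unless noted: active = RAM network inhibition above 8.4% in each of two replicates, 3 SD over the compound average; inconclusive = above 8.4% inhibition in only one replicate; inactive = 8.4% inhibition or less in each replicate.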
Columns and labels:
[1] = OD615 S. cerevisiae growth inhibition, permissive medium, pilot counter-assay, permissive growth control for S. cerevisiae lifespan shortening project (AID 705;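 active = growth inhibition above 25% in both replicates, a cutoff set 3 SD above the mean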); details: OD615, 24 h, at 10 µM, active compounds read high
In short: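 assay system = Saccharomyces cerevisiae strain carrying genetically modified DeaD replicative-lifespan system | medium = SC raffinose/galactose permissive medium | dosing = 10 µM single dose, 0.25% DMSO | schedule = 24 h compound exposure at 30 °C after 4 h pre-growth | measured by = OD at 615 nm | read-out basis = growth inhibition from lowered OD615 after 24 h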

[2] = Restrictive medium S. cerevisiae growth inhibition, OD615, pilot screen of yeast lifespan reduction project, restrictive growth control (AID 706;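 active = growth inhibition above a set limit, 3 SD over mean compound inhibition, in both replicates, cut at about 43% in these data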;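 also: modified DeaD lifespan yeast strain shifted to restrictive glucose medium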); details: OD615, 48 h, at 10 µM, active compounds read high
In short: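 Buffer or medium: CSMM-D glucose medium. Material: genetically modified Saccharomyces cerevisiae, DeaD replicative lifespan assay strain. Times: 48 h compound exposure at 30 °C. Measured by: optical density at 615 nm.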

[3] = viability gain of MRP-1-high H69AR cells under doxorubicin, pilot screen, MRP-1 activator project, CellTiter-Glo, duplicate (AID 807;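 active = viability increase at or above a cutoff of the median across tested compounds plus 3 SD, cut at about 8.5% in these data, passing the limit was not always enough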;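 also: compound pretreatment 18-22 h then 72 h combined with doxorubicin; 0% = doxorubicin alone and 100% = vehicle without doxorubicin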); details: H69AR viability with doxorubicin, CellTiter-Glo luminescence; at 10 µM; active compounds read high
[4] = growth suppression of beta-catenin knockout HCT116, pilot screen, human colon tumor cells (AID 823;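 active = cell viability at or below a set limit in both duplicate runs, the limit being the all-compound median minus 4 SD, cut at about 23% in these data, passing the limit was not always enough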;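 also: 0% = wells killed by 20 µM Hyamine and 100% = untreated DMSO cell wells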); details: CellTiter-Glo, 60 h, at 10 µM, active compounds read low
[5] = growth suppression of PTEN-deleted HCT116, pilot screen, cell-based, HCT116 clonal line, CellTiter-Glo (AID 824;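 active = viability at or below 27.92% in each of two runs, the all-compound median minus 4 SD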;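 also: 0% = 20 µM Hyamine control and 100% = vehicle cell control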); details: 60 h, at 10 µM, active compounds read low
[6] = inhibitors of the yeast RAM network, pilot screen, dse1pr::URA3 reporter, 5-FOA selection (AID 869;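 active = inhibition over a set limit, the all-compound mean plus 3 SD, in both replicate runs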;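 also: 0% = DMSO wells with no growth and 100% = 10 µM 1-NA-PP1 with full growth; RAM network block rescues cells from 5-FOA so hits raise OD615 growth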); details: S. cerevisiae dse1pr::URA3 5-FOA growth, OD615, 2 d; at 10 µM; active compounds read high; strain carries analog-sensitive mutant Cbk1 kinase
[7] = RAM signaling pathway blockade in yeast – S. cerevisiae, Pdr1DBD-CYC8 efflux-inhibited sensitized strain, primary screen (AID 1298);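 also: 0% = DMSO untreated cells without growth and 100% = 10 µM 1-NA-PP1 full growth; higher means more yeast growth rescued from 5-FOA killing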; details: S. cerevisiae cbk1-as DSE1-URA3 strain, 5-FOA growth OD615, 2 d; at 50 µM; active compounds read high

Cc1ccc2cc(CCNS(=O)(=O)c3ccc(F)cc3)c(=O)[nH]c2c1
inactive: growth inhibition [1] -11.5% | growth inhibition [2] -8.69% | viability increase [3] -1.91% | viability [4] 93% | viability [5] 80.5% | inhibition [6] 1.72% | RAM network inhibition [7] 1.31%

CCN(CC)CCCNC(=O)Cn1cc2c(n1)CCC(C)C2 (stereo not drawn)
inactive: growth inhibition [1] -3.44% | growth inhibition [2] -0.585% | viability increase [3] -1.22% | viability [4] 96.9% | viability [5] 98.1% | inhibition [6] 2.05% | RAM network inhibition [7] 2.3%

CC(=O)Nc1ccc(C2Nc3ccccc3C(=O)N2C2CCCCC2)cc1 (stereo not drawn)
inactive: growth inhibition [1] -5.95% | growth inhibition [2] -9.11% | viability increase [3] -1.42% | viability [4] 94.9% | viability [5] 93.6% | inhibition [6] 2.73% | RAM network inhibition [7] -0.56%

CCN1CCN(C(=O)CS(=O)(=O)Cc2nc(-c3ccc(C)cc3)oc2C)CC1
inactive: growth inhibition [1] -5.05% | growth inhibition [2] 3.62% | viability increase [3] -0.17% | viability [4] 85.2% | viability [5] 87.8% | inhibition [6] 0.805% | RAM network inhibition [7] 2.7%

O=C(c1ccccc1C(=O)N1CCN(c2ccccc2F)CC1)N1CCN(c2ccccc2F)CC1
inactive: growth inhibition [1] -6.81% | growth inhibition [2] -15.5% | viability increase [3] -0.42% | viability [4] 61.6% | viability [5] 68.2% | inhibition [6] 1.44% | RAM network inhibition [7] 11.2%

O=C1c2oc3ccc(Cl)cc3c(=O)c2C(c2ccco2)N1CCN1CCOCC1 (stereo not drawn)
inactive: growth inhibition [1] -2.05% | growth inhibition [2] -4.56% | viability increase [3] -5.51% | viability [4] 89.6% | viability [5] 90.4% | inhibition [6] 0.415% | RAM network inhibition [7] -1.88%

Cc1oc(C(C)(C)C)cc1C(=O)Nc1ccc(C(=O)O)cc1
inactive: growth inhibition [1] 6.25% | growth inhibition [2] -11.5% | viability increase [3] 2.02% | viability [4] 103% | viability [5] 91% | inhibition [6] 0.6% | RAM network inhibition [7] -1.87%

COc1ccc(OC)c(NC(=O)c2nnn(CCc3ccccc3)c2N)c1
inactive: growth inhibition [1] -5.97% | growth inhibition [2] -3.14% | viability increase [3] -4.62% | viability [4] 88% | viability [5] 89.7% | inhibition [6] 1.85% | RAM network inhibition [7] 13.1%

CCOCCCNC(=O)CCCn1nc(C)n2c(cc3sccc32)c1=O
inactive: growth inhibition [1] -4.89% | growth inhibition [2] 5.71% | viability increase [3] 0.66% | viability [4] 108% | viability [5] 98% | inhibition [6] 0.895% | RAM network inhibition [7] 4.4%

CCOc1ccccc1N(CC)C(=O)Cn1ncc2c(=O)oc3ccccc3c21
inactive: growth inhibition [1] -11.6% | growth inhibition [2] -7.42% | viability increase [3] -1.85% | viability [4] 95.7% | viability [5] 96.2% | inhibition [6] -0.255% | RAM network inhibition [7] 4.3%

Cc1cc(C)n(-c2ncnc3sc4c(c23)CC(C)CC4)n1 (stereo not drawn)
inactive: growth inhibition [1] -1.99% | growth inhibition [2] 6.4% | viability increase [3] -0.82% | viability [4] 89.7% | viability [5] 90.7% | inhibition [6] 1.6% | RAM network inhibition [7] 0.87%

Cc1sc2nc3ccc(N4CCCC4)nn3c(=O)c2c1C
inactive: growth inhibition [1] -0.905% | growth inhibition [2] 18.9% | viability increase [3] -2.12% | viability [4] 70.1% | viability [5] 75% | inhibition [6] 0.845% | RAM network inhibition [7] 2.93%

COCc1cc(C)nc2sc(C(=O)N3CCN(c4ccccc4)CC3)c(N)c12
inactive: growth inhibition [1] -3.52% | growth inhibition [2] 2.86% | viability increase [3] -0.4% | viability [4] 89% | viability [5] 86.8% | inhibition [6] 1.76% | RAM network inhibition [7] 3.05%

O=C(O)COc1ccc(Br)cc1/C=N/O
inactive: growth inhibition [1] 5.41% | growth inhibition [2] 3.78% | viability increase [3] -2.11% | viability [4] 92.7% | viability [5] 85.4% | inhibition [6] 0.975% | RAM network inhibition [7] 2.5%

COc1ccc(C2C(C(=O)NCCN(C)C)c3cc(OC)c(OC)cc3C(=O)N2C)cc1OC (stereo not drawn)
inactive: growth inhibition [1] -3.47% | growth inhibition [2] -1.52% | viability increase [3] -1.38% | viability [4] 101% | viability [5] 104% | inhibition [6] 1.56% | RAM network inhibition [7] 3.25%

Cc1ccc(CNC(=O)CCS(=O)(=O)c2cccc3nsnc23)cc1
inactive: growth inhibition [1] -2.81% | growth inhibition [2] -1.48% | viability increase [3] -1.57% | viability [4] 103% | viability [5] 104% | inhibition [6] 1.64% | RAM network inhibition [7] 6.91%

C=CCn1c(C)c(C(C)=O)c(SC)nc1=S
inactive: growth inhibition [1] -2.37% | growth inhibition [2] 17.1% | viability increase [3] -1.99% | viability [4] 101% | viability [5] 99.8% | inhibition [6] 0.34% | RAM network inhibition [7] 5.32%

CCOC(=O)CSc1nnc(Cn2c(=O)sc3ccccc32)n1-c1ccccc1C
inactive: growth inhibition [1] -8.34% | growth inhibition [2] -6.71% | viability increase [3] -1.07% | viability [4] 96.2% | viability [5] 96% | inhibition [6] 2.26% | RAM network inhibition [7] 2.24%

C=CCn1c(NC(C)c2cc(Cl)ccc2O)nc2ccccc21 (stereo not drawn)
inactive: growth inhibition [1] -8.04% | growth inhibition [2] -0.215% | viability increase [3] -0.96% | viability [4] 68.6% | viability [5] 65.1% | inhibition [6] 0.29% | RAM network inhibition [7] -1.03%

O=C(CCNS(=O)(=O)c1cccc2nsnc12)NCCC1=CCCCC1
inactive: growth inhibition [1] -8.97% | growth inhibition [2] -9.04% | viability increase [3] -2.88% | viability [4] 90.6% | viability [5] 94.8% | inhibition [6] 2.49% | RAM network inhibition [7] 6.94%

CCCC(=O)NCCc1cc2ccc(C)c(C)c2[nH]c1=O
inactive: growth inhibition [1] -13% | growth inhibition [2] -25.4% | viability increase [3] -1.61% | viability [4] 103% | viability [5] 97.6% | inhibition [6] 1.91% | RAM network inhibition [7] 4%

CC(C)C(NS(=O)(=O)c1ccc2c(c1)oc(=O)n2C)C(=O)N1CCN(c2ccccc2F)CC1 (stereo not drawn)
inactive: growth inhibition [1] -11% | growth inhibition [2] -9.9% | viability increase [3] -4.04% | viability [4] 86.9% | viability [5] 83.1% | inhibition [6] 1.75% | RAM network inhibition [7] 4.04%

CCC(CC)C(=O)N1c2ccc(F)cc2CCC1C (stereo not drawn)
inactive: growth inhibition [1] -16.6% | growth inhibition [2] -10.7% | viability increase [3] -0.23% | viability [4] 95.3% | viability [5] 93.9% | inhibition [6] 1.31% | RAM network inhibition [7] 1.96%

COc1ccc(C(=O)Nc2ccc(S(=O)(=O)Nc3cc(C)nc(C)n3)cc2)c(OC)c1
inactive: growth inhibition [1] 6.9% | growth inhibition [2] -0.365% | viability increase [3] 0.28% | viability [4] 98.6% | viability [5] 95.8% | inhibition [6] 1.77% | RAM network inhibition [7] 3.78%

— PubChem BioAssay
